# An excerpt weighted towards active compounds, which were near 3.1% of everything screened.
# CHO parental Ca: counter-screen: ATP calcium response change in parental CHO cells; parental CHO-K1, ATP-induced calcium, Fluo-8 fluorescence; inhibition, % at 5.6 µM; actives 0.63% (n = 330,000);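 active = inhibition above that plate's mean sample inhibition plus 3 SD, cut at about 26% in these data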
#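 Test system: parental CHO cells; detection: calcium-sensitive Fluo-8 fluorescence; evaluation: percent inhibition of calcium signal; also added: ATP as calcium-mobilizing challenge; repeats: one well per compound; control set: ATP-challenged DMSO wells low, unchallenged DMSO wells high; compound: single nominal dose of 5.6 µM per compound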
# OX1R antag-1: antagonists of human orexin 1 receptor (OX1R); OX1R-expressing cells, FRET antagonist read-out; inhibition, % at 6.6 µM; actives 1.8% (n = 330,000); in the data active = inhibition mostly above about 38%, no sharp cut-off; inactive = mostly below about 40%
# GalR3 antagonist: blocks the human galanin receptor 3 | O60755 | inhibition, % at 3 µM | actives 0.44% (n = 360,000) | HEK293 GalR3-CNG cAMP membrane potential fluorescence; galR3 body fused to GalR1 C-terminus;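 active = inhibition above the screen-wide average plus 3 SD, cut at about 13% in these data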;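 also: forskolin and galanin both at EC90 stimulate the cells; cAMP rise reported by CNG channel membrane potential dye signal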
# Target sequence (O60755 1-299 limits assumed): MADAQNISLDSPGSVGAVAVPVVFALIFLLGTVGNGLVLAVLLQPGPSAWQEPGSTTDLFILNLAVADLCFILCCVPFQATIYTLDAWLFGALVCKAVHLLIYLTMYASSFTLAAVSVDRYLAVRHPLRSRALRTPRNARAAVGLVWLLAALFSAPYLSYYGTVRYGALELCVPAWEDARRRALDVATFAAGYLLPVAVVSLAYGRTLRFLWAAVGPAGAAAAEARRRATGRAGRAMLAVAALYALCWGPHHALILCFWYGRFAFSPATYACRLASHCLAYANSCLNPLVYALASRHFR
# GPR7 antagonist: human neuropeptides B/W receptor 1 antagonism; inhibition, % at 4.4 µM; GPR7-expressing cells, fluorescence antagonist assay; P48145; actives 1.1% (n = 290,000); in the data active = inhibition above about 16%, passing the limit was not always enough;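 also: cells stimulated with the agonist NPW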
# Target sequence (P48145 whole entry, looked up): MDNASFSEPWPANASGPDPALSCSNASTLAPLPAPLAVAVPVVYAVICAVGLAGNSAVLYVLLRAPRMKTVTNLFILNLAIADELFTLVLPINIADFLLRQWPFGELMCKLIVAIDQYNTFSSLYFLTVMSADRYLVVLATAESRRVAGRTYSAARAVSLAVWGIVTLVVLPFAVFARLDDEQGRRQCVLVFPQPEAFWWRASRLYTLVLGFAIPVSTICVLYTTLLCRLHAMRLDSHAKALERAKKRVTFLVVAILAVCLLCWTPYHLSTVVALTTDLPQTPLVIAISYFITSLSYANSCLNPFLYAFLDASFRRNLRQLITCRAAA
# OX1R antag-2: human HCRTR1 antagonism; O43613; CHO/OX1R cells, Fluo-8 calcium fluorescence, orexin A; inhibition, % at 5 µM; actives 0.43% (n = 330,000);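 active = inhibition above its plate's threshold, mean inhibition of all tested compounds on the plate plus 3 SD, cut at about 37% in these data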
# OX1R HTRF conf: OX1R (human) antagonism, HTRF confirmed. shares compounds with OX1R antag-1. OX1R-expressing cells, HTRF antagonist assay. inhibition, % at 6.6 µM. actives 49% (n = 1,800); in the data active = inhibition above about 55%;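 also: CHO cells expressing OX1R stimulated with orexin A at about EC80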
# CHO-K1 HTRF: signal in parental CHO-K1 cells, OX1R antagonist counter-screen. inhibition, % at 6.6 µM. shares compounds with OX1R antag-1. HTRF counterscreen. actives 48% (n = 1,800); in the data active = inhibition above about 17%
# GalR3 antag conf: confirmation of human galanin receptor 3 antagonists; shares compounds with GalR3 antagonist; actives 59% (n = 1,600); inhibition, % at 3 µM; AID 652245; HEK293 GalR3 CNG cAMP biosensor, membrane potential fluorescence; galR3 fused to GalR1 carboxy tail; challenged with forskolin and galanin at EC90;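 active = inhibition above the primary screen's cutoff, the mean inhibition of all screened compounds plus 3 SD, cut at about 13% in these data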
# CNG parental: parental cell agonism counter-screen for GalR3 antagonists; shares compounds with GalR3 antagonist; HEK293-CNG parental cells, cAMP membrane potential fluorescence; normalised: DMSO wells 0%, forskolin wells 100%; activation, % at 3 µM; actives 10% (n = 1,600); in the data active = activation above about 1.3%
# Numbers stand for hits; 0 = inactive; - = no result given.
SMILES,CHO parental Ca,OX1R antag-1,GalR3 antagonist,GPR7 antagonist,OX1R antag-2,GalR3 antag conf,CNG parental,others
CC(=O)N1CN2CN(C(C)=O)CC(C(=O)c3ccccc3)(C2)C1,0,0,0,0,0,-,-,
N=C1c2ccccc2CN1NC(=O)c1ccco1,0,0,13,-,0,0,0,
O=C(NC(Cc1cnc[nH]1)C(=O)O)c1ccccc1 (centres undefined),0,0,13,0,0,0,0,
COC(=O)C1=C(c2ccc(F)cc2OCc2ccccc2)C[C@@H]2CC[C@H]1N2C(=O)N1CCCC1,0,0,0,-,0,-,-,
COc1cc2c(cc1OC)C1C(=O)c3ccc4c(c3OC1CO2)CC(C(C)C)O4 (centres undefined),-,-,96,-,-,108,0,
NC(=S)c1cn(C2OC(CO)C(O)C2O)c2ncnc(N)c12 (centres undefined),0,0,51,0,0,83,0,
CC(=O)OCC[N+](C)(C)C,0,0,44,0,0,70,0,
CC(=O)c1cn(Cc2ccccc2C#N)c2ccccc12,0,0,90,0,0,103,0,
C[C@]12CCC3C(C(=O)C[C@H]4C[C@@H](O)CC[C@]34C)C1CCC2=O (some centres undefined),0,0,0,-,0,-,-,
C1=C(c2ccccc2)CCNC1,0,0,0,0,0,-,-,
CC(C)C(=O)c1cn(Cc2ccccc2C#N)c2ccccc12,0,0,0,0,0,-,-,
COC(=O)C1=C(c2ccc(Cl)c(C(F)(F)F)c2)C[C@@H]2CC[C@H]1N2C(=O)NCCCOC(C)C,0,0,-,-,0,-,-,
CC(C)(C)c1cc([N+](=O)[O-])cc(C(C)(C)C)c1O,0,0,90,0,0,102,0,
COC(=O)C1=C(c2ccc(-c3ccccc3)c(F)c2)C[C@@H]2CC[C@H]1N2C(=O)NC1CCCCC1,0,0,0,-,0,-,-,
COc1ccc2ccccc2c1CNCCc1ccccc1,0,0,0,0,0,-,-,
CC12CC[C@H]3[C@@H](CCC4(O)C[C@H](O)CCC34/C=N/NC(=O)c3ccccc3O)C1(O)CCC2C1=CC(=O)OC1 (some centres undefined),0,0,30,0,0,25,0,
C[N+](C)(C)CCOC(=O)CBr,0,0,0,-,0,-,-,
C[n+]1ccc(-c2ccccc2)c2ccccc21,0,96,0,-,0,-,-,OX1R HTRF conf=76;CHO-K1 HTRF=84
CC12CC[C@H]3[C@@H](CCC4(O)C[C@H](O)CCC34/C=N/NC(=O)c3ccccc3F)C1(O)CCC2C1=CC(=O)OC1 (some centres undefined),0,0,37,0,0,23,0,
NC(=O)c1cc([N+](=O)[O-])cc([N+](=O)[O-])c1,-,-,0,-,-,-,-,
CN(C)c1ccc(C(=O)N/N=C/C23CC[C@@H](O)CC2(O)CC[C@@H]2[C@@H]3CCC3(C)C(C4=CC(=O)OC4)CCC23O)cc1 (some centres undefined),0,0,42,0,0,38,1.4,
O=C(COc1ccc(Cl)cc1)NCCc1cnc[nH]1,-,-,0,0,-,-,-,
CC12CC[C@H]3[C@@H](CCC4(O)C[C@H](O)CCC34/C=N/NC(=O)c3ccc(O)cc3)C1(O)CCC2C1=CC(=O)OC1 (some centres undefined),0,0,0,0,0,-,-,
Nc1cc(Cl)c2nonc2c1[N+](=O)[O-],0,113,35,0,0,20,0,OX1R HTRF conf=85;CHO-K1 HTRF=85
CC(C)[C@H]1C(=O)O[C@@H]2CCN3CC=C(COC(=O)[C@](C)(O)[C@]1(C)O)[C@H]23,0,0,0,0,0,-,-,
SMILES,CHO parental Ca,OX1R antag-1,GalR3 antagonist,GPR7 antagonist,OX1R antag-2,GalR3 antag conf,CNG parental,others
CC(=O)N1CN2CN(C(C)=O)CC(C(=O)c3ccc([N+](=O)[O-])cc3)(C2)C1,0,93,0,0,0,-,-,OX1R HTRF conf=58;CHO-K1 HTRF=52
Cc1ccc(C(=O)O)cc1N=Nc1c(O)[nH]c(=O)[nH]c1=O,0,154,0,0,0,-,-,OX1R HTRF conf=57;CHO-K1 HTRF=101
CC(C)c1ccc(N=Nc2c(O)[nH]c(=O)[nH]c2=O)cc1,0,0,0,0,0,-,-,
COc1ccc(C(=O)N/N=C/C23CC[C@@H](O)CC2(O)CC[C@@H]2[C@@H]3CCC3(C)C(C4=CC(=O)OC4)CCC23O)cc1 (some centres undefined),0,0,34,0,0,40,0,
CCN(CC)C(=O)c1ccc(NC(=O)CN2CCc3cc(OC)c(OC)cc3C2)cc1,0,0,0,0,0,-,-,
CC(=O)OC1CC[C@]2(C#N)[C@H]3CC[C@]4(C)[C@H](C5C=CC(=O)O5)CCC4(O)C3CCC2(O)C1 (some centres undefined),0,0,26,0,0,22,1.8,
CC[C@H]1CN2CCC1C[C@H]2[C@H](O)c1ccnc2ccc(OC)cc12 (some centres undefined),0,0,0,-,0,-,-,
O=c1[nH]c(O)c(N=Nc2ccc([N+](=O)[O-])cc2)c(=O)[nH]1,0,89,0,0,0,-,-,OX1R HTRF conf=62;CHO-K1 HTRF=99
CN(C)C(=O)Oc1ccc2c(=O)c(Oc3ccccc3Br)coc2c1,0,0,0,0,0,-,-,
COc1cc2c(cc1OC)[C@H]1C(=O)c3ccc4c(c3O[C@H]1CO2)C[C@@H](C(C)(C)O)O4,0,0,0,-,0,-,-,
Nc1ccccc1C(=O)OCCc1ccccc1,0,0,0,-,0,-,-,
Cc1ccc(N=Nc2c(O)[nH]c(=O)[nH]c2=O)c([N+](=O)[O-])c1,0,124,0,0,0,-,-,OX1R HTRF conf=0;CHO-K1 HTRF=56
O=C(O)c1cccc(N=Nc2c(O)[nH]c(=O)[nH]c2=O)c1,0,138,0,0,0,-,-,OX1R HTRF conf=62;CHO-K1 HTRF=92
Cc1cccc(C(O)(C(=O)O)c2ccccc2)c1 (centres undefined),-,-,0,-,-,-,-,
COc1ccc(-n2c(O)c(C=NCc3ccc4c(c3)OCO4)c(=O)[nH]c2=O)cc1,0,0,14,0,0,0,0,
COc1cc2c(cc1OC)[C@@H]1C(=O)c3ccc4c(c3O[C@@H]1CO2)C[C@H](C(C)C)O4,60,0,98,21,0,116,0,
Oc1ccc(C2=CCNCC2)cc1O,0,0,73,-,0,87,0,
CCc1nnc(NC(=O)CCc2nc(C3=CCN(C)CC3)no2)s1,0,98,0,0,0,-,-,OX1R HTRF conf=0;CHO-K1 HTRF=0
O=c1[nH]c(O)c(C=Nc2ccccc2[N+](=O)[O-])c(=O)[nH]1,0,0,-,0,0,-,-,
